According to ChEMBL document CHEMBL3352189 (J Med Chem, 2014):

How the values were obtained:
Mus musculus [1] = test: Toxicity in Venezuelan equine encephalitis virus TC83 infected C3H/HeN mouse assessed as induction of hunched posture at 5 mg/kg/day, ip BID for 4 days; format: organism-based; design: route intraperitoneal; conditions: in vivo, 96 h
Mus musculus [2] = test: Toxicity in Venezuelan equine encephalitis virus TC83 infected C3H/HeN mouse assessed as induction of ruffled fur at 40 mg/kg/day, ip BID for 4 days; format: organism-based; design: route intraperitoneal; conditions: in vivo, 96 h
[3] = target: Adenosine receptor A2a (Homo sapiens) (UniProt P29274); test: Displacement of [3H]CGS-21680 from human adenosine A2A receptor at 10 uM
Adenosine receptor A2a (Homo sapiens), sequence (P29274 whole entry): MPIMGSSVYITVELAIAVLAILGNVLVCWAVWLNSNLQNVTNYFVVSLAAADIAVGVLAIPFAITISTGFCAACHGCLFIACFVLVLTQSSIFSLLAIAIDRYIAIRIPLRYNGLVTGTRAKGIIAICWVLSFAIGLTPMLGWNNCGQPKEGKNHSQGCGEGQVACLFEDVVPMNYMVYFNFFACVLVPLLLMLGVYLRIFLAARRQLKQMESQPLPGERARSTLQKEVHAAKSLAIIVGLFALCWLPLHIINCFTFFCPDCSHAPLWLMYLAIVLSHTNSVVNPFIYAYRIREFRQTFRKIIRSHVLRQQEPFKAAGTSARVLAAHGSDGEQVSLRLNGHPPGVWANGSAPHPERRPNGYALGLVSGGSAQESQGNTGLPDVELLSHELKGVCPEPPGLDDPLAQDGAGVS

[4] = target: Alpha-1A adrenergic receptor (Rattus norvegicus) (UniProt P43140); test: Displacement of [3H]prazosin from rat adrenergic alpha1A receptor at 10 uM
[5] = target: Alpha-1B adrenergic receptor (Rattus norvegicus) (UniProt P15823); test: Displacement of [3H]prazosin from rat adrenergic alpha1B receptor at 10 uM
Alpha-1B adrenergic receptor (Rattus norvegicus), sequence (P15823 whole entry): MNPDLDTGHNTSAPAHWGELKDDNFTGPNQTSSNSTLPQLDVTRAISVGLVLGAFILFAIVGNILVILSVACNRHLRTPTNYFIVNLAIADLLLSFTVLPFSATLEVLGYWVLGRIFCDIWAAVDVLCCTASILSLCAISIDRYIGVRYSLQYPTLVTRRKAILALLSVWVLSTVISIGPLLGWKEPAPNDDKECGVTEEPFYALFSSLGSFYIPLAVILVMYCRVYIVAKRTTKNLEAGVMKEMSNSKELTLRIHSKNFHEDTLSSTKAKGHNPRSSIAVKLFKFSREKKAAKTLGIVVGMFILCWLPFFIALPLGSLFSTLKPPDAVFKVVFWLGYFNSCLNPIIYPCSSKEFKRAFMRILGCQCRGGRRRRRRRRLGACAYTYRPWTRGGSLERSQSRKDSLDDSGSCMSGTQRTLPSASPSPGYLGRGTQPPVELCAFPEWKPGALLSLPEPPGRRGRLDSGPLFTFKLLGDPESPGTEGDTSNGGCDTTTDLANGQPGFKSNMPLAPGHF

[6] = target: Alpha-1D adrenergic receptor (Homo sapiens) (UniProt P25100); test: Displacement of [3H]prazosin from human adrenergic alpha1D receptor at 10 uM
[7] = target: Beta-1 adrenergic receptor (Homo sapiens) (UniProt P08588); test: Displacement of [125I]cyanopindolol from human adrenergic beta1 receptor at 10 uM
Beta-1 adrenergic receptor (Homo sapiens), sequence (P08588 whole entry, looked up): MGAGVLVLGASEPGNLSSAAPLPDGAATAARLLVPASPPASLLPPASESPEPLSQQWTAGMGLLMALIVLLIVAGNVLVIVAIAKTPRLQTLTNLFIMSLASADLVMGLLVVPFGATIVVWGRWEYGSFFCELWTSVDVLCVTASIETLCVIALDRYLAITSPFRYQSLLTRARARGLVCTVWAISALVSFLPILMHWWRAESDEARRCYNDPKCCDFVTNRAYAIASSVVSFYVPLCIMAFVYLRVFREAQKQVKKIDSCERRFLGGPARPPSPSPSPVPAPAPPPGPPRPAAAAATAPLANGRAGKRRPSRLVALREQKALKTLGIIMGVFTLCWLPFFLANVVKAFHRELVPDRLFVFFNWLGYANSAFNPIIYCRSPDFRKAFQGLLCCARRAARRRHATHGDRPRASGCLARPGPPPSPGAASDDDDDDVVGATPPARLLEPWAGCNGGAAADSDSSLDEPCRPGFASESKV

[8] = target: L-type calcium channel, benzothiazepine site (Rattus norvegicus, UniProt P22002+P27732+Q02485); test: Displacement of [3H]diltiazem from rat calcium channel L-Type benzothiazepine site at 10 uM; format: protein assay; conditions: probe [3H]diltiazem
[9] = target: L-type calcium channel, dihydropyridine site (Rattus norvegicus, UniProt P22002+P27732+Q02485); test: Displacement of [3H]nitrendipine from rat calcium channel L-Type dihydropyridine site at 10 uM; format: protein assay; conditions: probe [3H]nitrendipine
[10] = target: D(1A) dopamine receptor (Homo sapiens) (UniProt P21728); test: Displacement of [3H]SCH-23390 from human dopamine D1 receptor at 10 uM
[11] = target: Endothelin-1 receptor (Homo sapiens) (UniProt P25101); test: Displacement of [125I]endothelin-1 from human ETA receptor at 10 uM
[12] = target: Gamma-aminobutyric acid type B receptor subunit 1 (Homo sapiens) (UniProt Q9UBS5); test: Displacement of [3H]CGP-54626 from human GABA B1A receptor at 10 uM
[13] = target: T1, Glutamate NMDA receptor (Rattus norvegicus) (UniProt P35439+Q00959+Q00960+Q00961+Q62645+Q8VHN2+Q9R1M7); test: Displacement of [3H]TCP from rat NMDA receptor phencyclidine binding site binding site at 10 uM; format: protein-complex assay
[14] = target: T1, Glutamate NMDA receptor (Rattus norvegicus); test: Displacement of [3H]MDL 105,519 from rat NMDA receptor glycine binding site binding site at 10 uM; format: protein-complex assay
[15] = target: T1, Glutamate NMDA receptor (Rattus norvegicus); test: Displacement of [3H]CGP-39653 from rat NMDA receptor agonist binding site binding site at 10 uM; format: protein-complex assay
[16] = target: Histamine H2 receptor (Homo sapiens) (UniProt P25021); test: Displacement of [125I]aminopotentidine from human histamine H2 receptor at 10 uM
Histamine H2 receptor (Homo sapiens), sequence (P25021 whole entry): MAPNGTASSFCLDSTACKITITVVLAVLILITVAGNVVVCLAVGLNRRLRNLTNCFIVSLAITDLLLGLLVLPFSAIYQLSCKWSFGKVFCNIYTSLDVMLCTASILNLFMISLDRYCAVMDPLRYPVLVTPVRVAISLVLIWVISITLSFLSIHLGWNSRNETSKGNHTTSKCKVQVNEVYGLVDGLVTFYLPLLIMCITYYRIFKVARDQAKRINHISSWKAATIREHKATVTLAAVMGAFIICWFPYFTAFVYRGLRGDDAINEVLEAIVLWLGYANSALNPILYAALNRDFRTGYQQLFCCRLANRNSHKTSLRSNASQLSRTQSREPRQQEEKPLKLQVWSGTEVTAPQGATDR

[17] = target: Melatonin-related receptor (Homo sapiens) (UniProt Q13585); test: Displacement of [125I]2-Iodomelatonin from human MT1 receptor at 10 uM
[18] = target: Muscarinic acetylcholine receptor M1 (Homo sapiens) (UniProt P11229); test: Displacement of [3H]N-Methylscopolamine from human muscarinic M1 receptor at 10 uM
Muscarinic acetylcholine receptor M1 (Homo sapiens), sequence (P11229 whole entry): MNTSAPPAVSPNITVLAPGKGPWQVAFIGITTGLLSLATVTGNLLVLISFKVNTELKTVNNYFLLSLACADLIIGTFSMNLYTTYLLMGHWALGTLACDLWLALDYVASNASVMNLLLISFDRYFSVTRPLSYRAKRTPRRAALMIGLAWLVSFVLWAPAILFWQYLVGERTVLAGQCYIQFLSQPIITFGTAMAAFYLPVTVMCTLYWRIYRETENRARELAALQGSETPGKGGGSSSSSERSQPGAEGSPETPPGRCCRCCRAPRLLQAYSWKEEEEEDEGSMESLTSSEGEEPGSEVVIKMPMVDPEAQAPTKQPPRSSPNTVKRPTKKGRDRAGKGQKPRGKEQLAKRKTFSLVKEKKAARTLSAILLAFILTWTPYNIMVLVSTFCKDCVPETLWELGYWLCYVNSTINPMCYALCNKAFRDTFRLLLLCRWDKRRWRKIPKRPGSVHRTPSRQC

[19] = target: Muscarinic acetylcholine receptor M2 (Homo sapiens) (UniProt P08172); test: Displacement of [3H]N-Methylscopolamine from human muscarinic M2 receptor at 10 uM
Muscarinic acetylcholine receptor M2 (Homo sapiens), sequence (P08172 whole entry): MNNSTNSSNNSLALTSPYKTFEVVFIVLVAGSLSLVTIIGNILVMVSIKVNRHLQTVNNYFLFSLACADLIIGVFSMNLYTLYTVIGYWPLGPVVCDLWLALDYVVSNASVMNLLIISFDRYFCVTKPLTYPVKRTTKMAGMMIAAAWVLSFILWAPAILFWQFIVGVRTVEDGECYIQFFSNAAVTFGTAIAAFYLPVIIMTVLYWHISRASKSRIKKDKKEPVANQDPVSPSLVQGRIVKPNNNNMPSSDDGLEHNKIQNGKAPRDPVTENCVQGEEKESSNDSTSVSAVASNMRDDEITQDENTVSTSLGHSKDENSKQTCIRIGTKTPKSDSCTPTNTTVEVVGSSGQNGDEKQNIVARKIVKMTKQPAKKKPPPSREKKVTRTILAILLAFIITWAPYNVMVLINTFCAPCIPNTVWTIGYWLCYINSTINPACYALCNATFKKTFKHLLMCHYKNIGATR

[20] = target: Muscarinic acetylcholine receptor M3 (Homo sapiens) (UniProt P20309); test: Displacement of [3H]N-Methylscopolamine from human muscarinic M3 receptor at 10 uM
Muscarinic acetylcholine receptor M3 (Homo sapiens), sequence (P20309 whole entry, looked up): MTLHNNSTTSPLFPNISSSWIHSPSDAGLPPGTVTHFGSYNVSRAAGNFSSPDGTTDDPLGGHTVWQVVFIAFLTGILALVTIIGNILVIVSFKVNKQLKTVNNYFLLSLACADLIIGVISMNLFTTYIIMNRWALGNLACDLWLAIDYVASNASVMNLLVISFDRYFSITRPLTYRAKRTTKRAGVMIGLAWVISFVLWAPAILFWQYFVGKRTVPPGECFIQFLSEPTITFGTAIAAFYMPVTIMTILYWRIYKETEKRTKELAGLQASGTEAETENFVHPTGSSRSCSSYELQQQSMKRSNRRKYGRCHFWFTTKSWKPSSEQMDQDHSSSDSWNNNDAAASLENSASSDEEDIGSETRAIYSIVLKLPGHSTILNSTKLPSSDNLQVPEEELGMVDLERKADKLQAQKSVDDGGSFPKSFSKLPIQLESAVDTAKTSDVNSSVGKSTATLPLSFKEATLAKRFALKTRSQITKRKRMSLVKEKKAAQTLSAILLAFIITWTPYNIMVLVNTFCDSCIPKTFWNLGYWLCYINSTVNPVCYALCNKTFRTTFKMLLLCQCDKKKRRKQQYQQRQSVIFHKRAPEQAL

[21] = target: Acetylcholine receptor subunit alpha (Homo sapiens) (UniProt P02708); test: Displacement of [125I]alpha-Bungarotoxin from human nAchR alpha1 bungarotoxin binding site at 10 uM
[22] = target: Delta-type opioid receptor (Homo sapiens) (UniProt P41143); test: Displacement of [3H]naltrindole from human delta1 opiate receptor at 10 uM
Delta-type opioid receptor (Homo sapiens), sequence (P41143 whole entry): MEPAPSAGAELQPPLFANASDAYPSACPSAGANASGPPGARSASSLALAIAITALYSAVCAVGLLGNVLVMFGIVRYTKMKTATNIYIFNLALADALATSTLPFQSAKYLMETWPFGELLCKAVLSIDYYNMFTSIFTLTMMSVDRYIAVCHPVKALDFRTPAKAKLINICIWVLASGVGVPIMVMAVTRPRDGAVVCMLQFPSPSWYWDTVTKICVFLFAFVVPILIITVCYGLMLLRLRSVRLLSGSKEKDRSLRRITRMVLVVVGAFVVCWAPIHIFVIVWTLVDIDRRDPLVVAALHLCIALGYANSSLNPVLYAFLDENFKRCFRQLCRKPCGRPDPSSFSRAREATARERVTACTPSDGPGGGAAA

[23] = target: Platelet-activating factor receptor (Homo sapiens) (UniProt P25105); test: Displacement of [3H]PAF from human PAF receptor at 10 uM
Platelet-activating factor receptor (Homo sapiens), sequence (P25105 whole entry): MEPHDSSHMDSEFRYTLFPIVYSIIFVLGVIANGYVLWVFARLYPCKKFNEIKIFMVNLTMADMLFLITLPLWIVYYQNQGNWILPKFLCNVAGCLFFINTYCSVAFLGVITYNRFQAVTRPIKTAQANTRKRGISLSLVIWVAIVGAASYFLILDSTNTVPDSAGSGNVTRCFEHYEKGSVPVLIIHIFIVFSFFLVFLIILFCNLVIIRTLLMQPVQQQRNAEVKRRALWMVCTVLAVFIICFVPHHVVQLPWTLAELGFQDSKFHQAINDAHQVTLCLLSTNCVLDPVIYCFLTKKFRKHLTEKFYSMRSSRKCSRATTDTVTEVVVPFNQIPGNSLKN

Oryctolagus cuniculus = organism: Oryctolagus cuniculus; test: Displacement of [3H]alpha,beta-methylene-ATP from rabbit P2X channel at 10 uM
[24] = target: 5-hydroxytryptamine receptor 1A (Homo sapiens) (UniProt P08908); test: Displacement of [3H]8-OH-DPAT from human 5HT1A receptor at 10 uM
5-hydroxytryptamine receptor 1A (Homo sapiens), sequence (P08908 whole entry): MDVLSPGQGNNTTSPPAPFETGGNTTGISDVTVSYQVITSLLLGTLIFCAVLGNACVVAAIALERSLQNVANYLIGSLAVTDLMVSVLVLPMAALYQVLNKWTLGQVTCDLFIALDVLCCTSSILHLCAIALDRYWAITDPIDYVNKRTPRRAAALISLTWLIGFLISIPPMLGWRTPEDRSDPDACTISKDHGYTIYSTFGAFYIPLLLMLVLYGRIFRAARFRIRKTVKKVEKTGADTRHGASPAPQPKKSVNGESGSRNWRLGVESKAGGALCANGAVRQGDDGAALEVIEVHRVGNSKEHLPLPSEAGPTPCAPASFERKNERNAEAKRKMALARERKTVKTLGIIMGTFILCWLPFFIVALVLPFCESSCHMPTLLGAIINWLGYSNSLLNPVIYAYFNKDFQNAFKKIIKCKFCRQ

Rattus norvegicus = organism: Rattus norvegicus; test: Displacement of radioligand from rat sodium channel site 2 at 10 uM
[25] = target: Sodium-dependent dopamine transporter (Homo sapiens) (UniProt Q01959); test: Displacement of [125I]RTI-55 from human DAT at 10 uM
[26] = test system: Venezuelan equine encephalitis virus; test: Antiviral activity against Venezuelan equine encephalitis virus TrD infected in Vero 76 cells assessed as reduction in virus-induced cytopathic effect after 2 days by Celltiter-Glo reagent based assay; format: functional, organism-based; conditions: Vero 76, 48 h
[27] = Chemical stability in presence of 5x DTT assessed as parent compound remaining incubated for 8 hrs; format: physicochemical; conditions: read-out: Stability
[28] = Stability in pH 7.4 PBS buffer assessed as parent compound remaining; format: physicochemical
Procedure, shortened: (§1)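 Aqueous stability measured after 48 h incubation, in PBS pH 7.4 or in 1:1 PBS/acetonitrile; reported as % parent remaining.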

[29] = Stability in 1:1 PBS/acetonitrile assessed as parent compound remaining; format: physicochemical; conditions: buffer; procedure, shortened: as §1
CYP3A4 = CYP3A4 (Homo sapiens, UniProt P08684); test: Inhibition of human CYP3A4 at 10 uM; format: ADME
CYP3A4, sequence (P08684 whole entry): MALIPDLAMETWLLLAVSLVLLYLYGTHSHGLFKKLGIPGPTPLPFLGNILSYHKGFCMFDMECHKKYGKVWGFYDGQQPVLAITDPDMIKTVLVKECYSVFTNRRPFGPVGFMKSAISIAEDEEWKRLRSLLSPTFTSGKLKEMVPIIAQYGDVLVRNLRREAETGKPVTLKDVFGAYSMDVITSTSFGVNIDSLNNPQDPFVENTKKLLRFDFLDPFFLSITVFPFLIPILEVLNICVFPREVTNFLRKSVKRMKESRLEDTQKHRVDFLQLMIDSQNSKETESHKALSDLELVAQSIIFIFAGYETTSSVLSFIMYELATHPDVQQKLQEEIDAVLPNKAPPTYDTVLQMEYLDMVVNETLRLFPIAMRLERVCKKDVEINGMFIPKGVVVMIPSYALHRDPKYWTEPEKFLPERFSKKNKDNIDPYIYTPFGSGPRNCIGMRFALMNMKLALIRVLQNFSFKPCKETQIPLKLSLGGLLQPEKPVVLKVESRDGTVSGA
Procedure, shortened: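 Human CYP inhibition run with reference inhibitors as controls: α-naphthoflavone for CYP1A2 and ketoconazole for CYP3A4.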

[30] = Plasma concentration in C57BL/6 mouse at 1 mg/kg, ip administered as single dose measured after 120 mins by LC/MS analysis based RACE assay; format: ADME, organism-based; design: dose 1 mg/kg, route intraperitoneal
Procedure, shortened: (§2)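 Single intraperitoneal dose of 1, 5 or 10 mg/kg given to C57BL/6 mice, 3 mice per dose and time point, with a vehicle-control cohort. Plasma was sampled at 20 and 120 min post-dose and drug level measured by LC/MS. Each time point averaged two injections (<20% difference); values are means ± standard deviation in μM.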

[31] = Plasma concentration in C57BL/6 mouse at 5 mg/kg, ip administered as single dose measured after 20 mins by LC/MS analysis based RACE assay; format: ADME, organism-based; design: dose 5 mg/kg, route intraperitoneal; procedure, shortened: as §2
[32] = Plasma concentration in C57BL/6 mouse at 10 mg/kg, ip administered as single dose measured after 20 mins by LC/MS analysis based RACE assay; format: ADME, organism-based; design: dose 10 mg/kg, route intraperitoneal; procedure, shortened: as §2
[33] = Drug concentration in C57BL/6 mouse brain at 5 mg/kg, ip administered as single dose measured after 120 mins by LC/MS analysis based RACE assay; format: ADME, organism-based; design: dose 5 mg/kg, route intraperitoneal; conditions: read-out: Drug uptake
Procedure, shortened: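 Brain tissue taken at the terminal 120 min point after one intraperitoneal dose (1, 5 or 10 mg/kg) in C57BL/6 mice, 3 per group, with a vehicle cohort. Drug level measured by LC/MS, averaging two injections per sample; reported as mean ± standard deviation, μM.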

CN1CCN(C)/C(=N/c2ccc([N+](=O)[O-])cc2C(=O)Nc2ccccc2)C1
Activity (Mus musculus [1]): Non-toxic
Activity (Mus musculus [2]): Non-toxic
inhibition [3]: 17%
inhibition [4]: 4.41%
inhibition [5]: -1.17%
inhibition [6]: -7.82%
inhibition [7]: 3.56%
inhibition at 10 µM [8]: 7.06%
inhibition at 10 µM [9]: 4.51%
inhibition [10]: 2.65%
inhibition [11]: 7.78%
inhibition [12]: 35.9%
inhibition [13]: 9.28%
inhibition [14]: 12.9%
inhibition [15]: -2.6%
inhibition [16]: 20.4%
inhibition [17]: 18%
inhibition [18]: 0.73%
inhibition [19]: 2.1%
inhibition [20]: 3%
inhibition [21]: 0.62%
inhibition [22]: -2.18%
inhibition [23]: 7.04%
inhibition (Oryctolagus cuniculus): 14.2%
inhibition [24]: 2.12%
inhibition (Rattus norvegicus): 9.27%
inhibition [25]: 10.8%
EC50 [26]: 40 nM
remaining at 8 h [27]: 99%
Stability [28]: 82.9%
Stability [29]: 95.9%
inhibition at 10 µM (CYP3A4): 18%
concentration at 2 h [30]: 23 nM
concentration at 20 min [31]: 1450 nM
concentration at 20 min [32]: 2680 nM
concentration at 2 h [33]: 210 nM
